Laboratory results as given in BindingDB's records for doi:10.1021/acs.jmedchem.7b00693 (The University of Tokyo, 2017).

Target: Probable G-protein coupled receptor 34 (Mus musculus, UniProt Q9R1K6)
Test: Agonist activity at mouse GPR34 expressed in HEK293 cells co-transfected with AP-TGFalpha/chimeric Galphaq/i1 assessed as induction of ectodomain shedding of membrane bound AP-TGFalpha after 1 hr
Summary of the method: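 HEK293A cells transiently co-transfected with AP-TGFα, chimeric Gαq/i1 and GPR34 (human for line 1, mouse for line 3) or empty vector (mock). After 24 h, cells were suspended in HBSS with 5 mM HEPES pH 7.4 and preincubated 30 min with 10 μM (final) Ki16425. Compounds in HBSS with 0.01% fatty acid-free BSA were added for 1 h at 37 °C. AP activity in medium and on cells was read as OD405 with p-NPP after 1 h at room temperature.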

Sequence of Probable G-protein coupled receptor 34 (Q9R1K6 whole entry, the tested form may be a part): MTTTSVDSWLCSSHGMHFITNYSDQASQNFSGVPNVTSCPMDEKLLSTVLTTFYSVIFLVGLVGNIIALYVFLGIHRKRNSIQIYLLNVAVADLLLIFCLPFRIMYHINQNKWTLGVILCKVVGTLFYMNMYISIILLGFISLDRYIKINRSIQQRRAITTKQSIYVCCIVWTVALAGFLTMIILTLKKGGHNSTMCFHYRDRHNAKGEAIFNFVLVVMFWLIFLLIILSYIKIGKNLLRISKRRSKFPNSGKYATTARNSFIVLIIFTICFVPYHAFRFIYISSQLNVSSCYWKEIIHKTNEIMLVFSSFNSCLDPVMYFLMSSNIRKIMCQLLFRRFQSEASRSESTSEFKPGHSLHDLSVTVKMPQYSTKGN

Row | SMILES | EC50 [µM]
1 | CCCCCCCC/C=C\CCCCCCCC(=O)OCCCOP(=O)(O)OC[C@H](N)C(=O)O | > 3.16
2 | N[C@@H](COP(=O)(O)OCCCOC(=O)CCc1ccccc1OCc1cccc(OCc2ccccc2)c1)C(=O)O | > 3.16
3 | CCCCCCOc1cccc(COc2ccccc2CCC(=O)OCCCOP(=O)(O)OC[C@H](N)C(=O)O)c1 | > 3.16
4 | CCCCCCOCC#CCOc1ccccc1CCC(=O)OCCCOP(=O)(O)OC[C@H](N)C(=O)O | > 3.16

Second part, the molecule after the results:

Row | EC50 [µM] | SMILES
5 | > 3.16 | CC(C)(C)c1ccccc1Oc1cccc(COc2ccccc2CCC(=O)OCCCOP(=O)(O)OC[C@H](N)C(=O)O)c1
6 | > 3.16 | N[C@@H](COP(=O)(O)OCCCOC(=O)CCc1ccccc1OCc1cccc(-c2ccccc2)c1)C(=O)O
